{
  "source": "paper PMC3607822",
  "about": "(The Journal of General Physiology, 2013)",
  "key": {"[1]": {"target": "T1, human CNGA3 wild-type homomeric channels (Homo sapiens, UniProt Q16281)", "T1 sequence (Q16281 1-694)": "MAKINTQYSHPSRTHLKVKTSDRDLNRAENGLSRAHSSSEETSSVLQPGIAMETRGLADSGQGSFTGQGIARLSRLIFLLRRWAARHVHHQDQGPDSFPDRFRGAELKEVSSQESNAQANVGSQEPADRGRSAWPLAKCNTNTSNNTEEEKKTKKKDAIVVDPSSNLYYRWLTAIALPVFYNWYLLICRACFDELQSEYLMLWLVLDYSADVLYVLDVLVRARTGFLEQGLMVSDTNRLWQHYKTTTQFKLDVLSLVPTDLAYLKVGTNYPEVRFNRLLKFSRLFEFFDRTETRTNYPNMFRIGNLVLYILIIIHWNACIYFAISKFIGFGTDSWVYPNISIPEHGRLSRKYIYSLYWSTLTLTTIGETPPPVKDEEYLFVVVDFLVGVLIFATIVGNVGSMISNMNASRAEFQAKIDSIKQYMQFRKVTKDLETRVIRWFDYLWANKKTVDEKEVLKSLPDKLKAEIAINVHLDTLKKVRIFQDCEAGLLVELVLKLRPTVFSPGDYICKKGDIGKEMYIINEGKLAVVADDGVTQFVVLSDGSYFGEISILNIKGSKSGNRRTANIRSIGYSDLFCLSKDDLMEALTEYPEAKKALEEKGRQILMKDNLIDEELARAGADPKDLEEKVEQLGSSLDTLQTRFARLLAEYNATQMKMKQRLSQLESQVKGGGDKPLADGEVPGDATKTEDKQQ", "test": "Inside-out patch clamp, homomeric CNGA3 wild type expressed in X. laevis oocytes", "format": "biochemical"}, "[2]": {"target": "T2, CNGA3 635X homomeric channels (Homo sapiens, UniProt Q16281)", "T2 sequence (Q16281 1-634 limits assumed)": "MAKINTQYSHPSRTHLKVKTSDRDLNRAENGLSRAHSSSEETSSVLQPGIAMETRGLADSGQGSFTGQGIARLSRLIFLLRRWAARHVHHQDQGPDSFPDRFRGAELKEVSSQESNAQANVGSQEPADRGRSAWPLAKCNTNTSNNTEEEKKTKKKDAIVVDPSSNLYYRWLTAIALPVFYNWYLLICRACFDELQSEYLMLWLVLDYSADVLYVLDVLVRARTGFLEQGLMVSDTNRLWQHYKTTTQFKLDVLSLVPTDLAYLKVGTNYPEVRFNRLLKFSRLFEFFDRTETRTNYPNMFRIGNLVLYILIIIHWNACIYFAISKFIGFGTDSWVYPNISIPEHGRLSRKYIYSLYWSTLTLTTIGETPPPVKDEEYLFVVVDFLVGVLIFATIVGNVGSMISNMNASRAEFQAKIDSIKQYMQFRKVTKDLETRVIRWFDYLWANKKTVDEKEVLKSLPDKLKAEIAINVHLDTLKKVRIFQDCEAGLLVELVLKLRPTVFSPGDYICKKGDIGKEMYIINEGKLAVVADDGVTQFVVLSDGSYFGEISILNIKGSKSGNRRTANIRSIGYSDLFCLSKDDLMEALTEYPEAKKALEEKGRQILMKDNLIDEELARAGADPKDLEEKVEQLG", "test": "Inside-out patch clamp, CNGA3 635X", "format": "biochemical"}, "[3]": {"target": "CNGA3 ΔN (2-156), 613X channels (Homo sapiens, UniProt Q16281)", "test": "Inside-out patch clamp, CNGA3 ΔN", "format": "biochemical"}, "[4]": {"target": "T3, CNGA3 N7R-A, 613X channels (Homo sapiens, UniProt Q16281, R101A/R103A/R72A/R75A/R81A/R82A/R86A)", "T3 sequence (Q16281 1-612 R72A/R75A/R81A/R82A/R86A/R101A/R103A limits assumed)": "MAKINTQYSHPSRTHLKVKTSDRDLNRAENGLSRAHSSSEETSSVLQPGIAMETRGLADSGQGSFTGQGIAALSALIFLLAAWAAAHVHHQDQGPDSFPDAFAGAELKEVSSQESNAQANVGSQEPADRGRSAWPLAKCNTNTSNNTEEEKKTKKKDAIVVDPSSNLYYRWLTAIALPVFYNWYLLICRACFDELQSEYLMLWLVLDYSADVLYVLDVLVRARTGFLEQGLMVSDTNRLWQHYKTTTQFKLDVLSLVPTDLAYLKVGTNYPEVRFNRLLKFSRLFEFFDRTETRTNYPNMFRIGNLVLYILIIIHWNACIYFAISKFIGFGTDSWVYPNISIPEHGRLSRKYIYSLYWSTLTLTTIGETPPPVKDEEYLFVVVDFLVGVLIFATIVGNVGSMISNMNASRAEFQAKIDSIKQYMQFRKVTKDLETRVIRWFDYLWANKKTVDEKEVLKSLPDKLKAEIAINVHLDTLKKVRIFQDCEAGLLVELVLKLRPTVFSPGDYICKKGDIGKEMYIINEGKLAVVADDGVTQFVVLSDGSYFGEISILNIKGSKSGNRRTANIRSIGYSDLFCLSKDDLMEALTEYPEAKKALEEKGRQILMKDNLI", "test": "Inside-out patch clamp, CNGA3 N7R-A, 613X", "format": "biochemical"}, "[5]": {"target": "CNGA3 D609M channels (Homo sapiens, UniProt Q16281, D609M)", "test": "Inside-out patch clamp, CNGA3 D609M", "format": "biochemical"}, "[6]": {"test_system": "PA-LP+RR-QQ CNGA3 channels", "test": "Inside-out patch clamp, coexpression of A3 PA-LP with A3 RR-QQ", "format": "biochemical, human", "settings": "1 µM PIP3"}, "[7]": {"target": "wild-type CNGA2 with CNGB3 channels (UniProt Q00195+Q9NQW8)", "sequence (Q00195 whole entry)": "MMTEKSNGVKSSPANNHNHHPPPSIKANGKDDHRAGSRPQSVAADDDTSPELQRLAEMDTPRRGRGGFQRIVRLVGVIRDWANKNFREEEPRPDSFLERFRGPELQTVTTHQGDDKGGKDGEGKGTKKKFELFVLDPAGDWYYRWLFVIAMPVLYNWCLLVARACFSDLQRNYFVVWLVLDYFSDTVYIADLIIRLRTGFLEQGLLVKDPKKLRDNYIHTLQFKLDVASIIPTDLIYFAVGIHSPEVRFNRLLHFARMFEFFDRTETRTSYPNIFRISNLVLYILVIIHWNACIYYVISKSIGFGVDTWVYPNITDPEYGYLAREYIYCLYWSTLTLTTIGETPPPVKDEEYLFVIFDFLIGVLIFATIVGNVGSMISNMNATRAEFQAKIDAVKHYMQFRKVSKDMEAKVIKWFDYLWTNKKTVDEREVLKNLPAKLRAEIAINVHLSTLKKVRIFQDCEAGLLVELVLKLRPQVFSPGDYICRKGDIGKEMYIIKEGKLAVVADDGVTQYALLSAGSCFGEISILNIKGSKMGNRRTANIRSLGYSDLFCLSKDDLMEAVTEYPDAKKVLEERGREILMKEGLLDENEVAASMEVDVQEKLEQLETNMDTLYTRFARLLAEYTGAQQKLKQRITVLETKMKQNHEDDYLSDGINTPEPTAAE", "sequence (Q9NQW8 whole entry)": "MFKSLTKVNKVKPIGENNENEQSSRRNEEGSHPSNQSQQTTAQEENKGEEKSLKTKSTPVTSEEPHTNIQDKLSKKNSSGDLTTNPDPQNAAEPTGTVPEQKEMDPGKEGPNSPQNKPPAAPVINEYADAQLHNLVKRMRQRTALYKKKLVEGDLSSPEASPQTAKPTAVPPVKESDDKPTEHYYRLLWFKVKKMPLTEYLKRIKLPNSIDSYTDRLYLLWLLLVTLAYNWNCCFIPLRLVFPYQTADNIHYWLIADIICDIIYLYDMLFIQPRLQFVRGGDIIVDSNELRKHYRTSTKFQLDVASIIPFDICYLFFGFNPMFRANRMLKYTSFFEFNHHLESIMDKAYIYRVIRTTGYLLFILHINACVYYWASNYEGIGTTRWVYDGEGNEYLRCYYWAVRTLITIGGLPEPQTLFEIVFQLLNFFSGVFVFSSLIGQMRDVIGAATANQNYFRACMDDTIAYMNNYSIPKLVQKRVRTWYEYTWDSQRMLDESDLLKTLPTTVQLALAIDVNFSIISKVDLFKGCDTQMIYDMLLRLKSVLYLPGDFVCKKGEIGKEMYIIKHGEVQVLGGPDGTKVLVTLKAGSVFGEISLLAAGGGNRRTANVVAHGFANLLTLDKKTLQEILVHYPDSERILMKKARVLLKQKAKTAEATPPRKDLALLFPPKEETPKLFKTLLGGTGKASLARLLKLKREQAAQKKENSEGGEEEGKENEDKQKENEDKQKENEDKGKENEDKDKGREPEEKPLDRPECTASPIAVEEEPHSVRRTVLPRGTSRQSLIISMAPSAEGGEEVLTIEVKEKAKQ", "test": "Inside-out patch clamp, CNGA2 with CNGB3", "format": "biochemical, rat, human", "settings": "1 µM PIP3", "in_short": "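Subunit cRNAs (~20 ng, B in excess over A) injected into stage IV Xenopus oocytes; inside-out patches 2–7 d later, 20–22°C, symmetric 130 mM NaCl, 0.2 mM EDTA, 3 mM Hepes pH 7.2. Heteromer formation checked by 25 µM l-cis-diltiazem with 1 mM cGMP. diC8 phosphoinositides applied intracellularly in phosphatase-inhibitor cocktail. cGMP dose–response at +80 mV, leak-subtracted, Hill fit before/after for K1/2; mean ± SEM.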"}, "[8]": {"target": "GST fusion A3N7R-A (Homo sapiens, UniProt Q16281, R101A/R103A/R72A/R75A/R81A/R82A/R86A)", "test": "In vitro PIP3-agarose bead pull-down, A3N7R-A", "format": "binding", "settings": "PIP3-agarose beads, anti-GST immunoblot; compared with A3N", "in_short": "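Recombinant GST fusions of channel fragments expressed in E. coli and purified; soluble fraction kept after 20,000 g, 4°C, 30 min. Protein (2 µg/ml) rocked with PIP3- or control agarose beads, 2 h, 4°C, in 10 mM Hepes pH 7.4, 50 mM NaCl, 2 mM EDTA, 0.25% Triton X-100, 0.25% NP-40. Five washes, elution in sample buffer, reducing SDS gel, anti-GST (1:2,000, overnight) immunoblot, chemiluminescence; […].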"}, "[9]": {"settings": "read-out: K1/2 cGMP, +80 mV, no PIPn"}},
  "data": [
    {"compound": "Nc1nc2c(ncn2[C@@H]2O[C@@H]3COP(=O)(O)O[C@H]3[C@H]2O)c(=O)[nH]1", "note": "[cGMP, cyclic guanosine monophosphate]", "values": [
      {"measurement": "Hill coefficient", "setting": "[1]; cGMP activation", "result": "1.91 ± 0.04 (18)"},
      {"measurement": "Po max cGMP", "setting": "[1]; estimated from state-dependent block by tetracaine", "result": "~0.99"},
      {"measurement": "EC50", "setting": "[1]; [9]", "result": "9.29 ± 0.43", "unit": "µM"},
      {"measurement": "Hill coefficient", "setting": "[2]; cGMP activation", "result": "2.00 ± 0.00 (5)"},
      {"measurement": "EC50", "setting": "[2]; [9]", "result": "8.2 ± 0.57", "unit": "µM"},
      {"measurement": "Po max cGMP", "setting": "[2]; saturating cGMP", "result": "0.92 ± 0.01 (4)"},
      {"measurement": "Hill coefficient", "setting": "[3]; cGMP activation", "result": "1.66 ± 0.10 (6)"},
      {"measurement": "EC50", "setting": "[3]; [9]", "result": "15.8 ± 2.8", "unit": "µM"},
      {"measurement": "Hill coefficient", "setting": "[4]; cGMP activation", "result": "1.82 ± 0.04 (6)"},
      {"measurement": "EC50", "setting": "[4]; [9]", "result": "16.4 ± 1.65", "unit": "µM"},
      {"measurement": "Po max cGMP", "setting": "[5]; estimated using tetracaine block", "result": "0.30 ± 0.02"}
    ]},
    {"compound": "phosphatidylinositol (3,4,5)-trisphosphate [PIP3]", "values": [
      {"measurement": "fold increase Imax cAMP/cGMP", "setting": "[1]; 1 µM PIP3 after prior application of cyto D", "result": "2.54 ± 0.27", "unit": "fold"},
      {"measurement": "fold increase in Imax cAMP/cGMP", "setting": "[1]; 10 µM phosphoinositide applied to inside-out patch", "result": "2.63 ± 0.13", "unit": "fold"},
      {"measurement": "effect on maximal cGMP current", "setting": "[1]; 1 mM cGMP", "result": "not significantly altered"},
      {"measurement": "K1/2 cAMP after phosphoinositide", "setting": "[1]; apparent cAMP affinity after PIP3 or PIP2 application", "result": "1.16 ± 0.06", "unit": "mM"},
      {"measurement": "Po max cAMP after PIP3", "setting": "[1]; fluctuation analysis", "result": "0.37 ± 0.07"},
      {"measurement": "Po max cGMP after PIP3", "setting": "[1]; fluctuation analysis", "result": "0.93 ± 0.01"},
      {"measurement": "PIP3-induced change in cAMP efficacy", "setting": "[2]; 1 µM PIP3", "result": "failed to show a PIP3-dependent increase in cAMP efficacy"},
      {"measurement": "fold change in cAMP efficacy after PIP3", "setting": "[2]; 10 µM PIP3", "result": "1.06 ± 0.03", "unit": "fold"},
      {"measurement": "fold change in K1/2 cGMP after PIP3", "setting": "[4]; 10 µM PIP3", "result": "1.02 ± 0.05", "unit": "fold"},
      {"measurement": "effect on relative cGMP efficacy", "setting": "[5]; 1 µM PIP3", "result": "elevated relative cGMP efficacy"},
      {"measurement": "Imax cAMP/cGMP (PIP3/control)", "setting": "[6]", "result": "1.67 ± 0.06"},
      {"measurement": "regulation of K1/2 cGMP by PIP3", "setting": "[7]", "result": "PIP3-sensitive"},
      {"measurement": "in vitro PIP3 binding", "setting": "[8]", "result": "attenuated binding to PIP3 beads"}
    ]}
  ]
}
